# Screening data from PubChem BioAssay.
# Most compounds without a hit are left out; they make up all but 2.2% or so of the library.
# Statin myotox sup: suppressors of simvastatin-induced myotoxicity in C2C12 myotubes. rescue of ATP level, % at 7.49 µM. ATP luminescence, 48 h; scaled: DMSO 0, geranylgeraniol control 100. actives 0.78% (n = 330,000). AID 602340;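 active = mean ATP rescue above about 67%, or every replicate alone reaching that limit, limit read from the data, passing the limit was not always enough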;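 note: myotubes were challenged with 10 µM simvastatin during compound exposure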
# E-sel inducer: induces E-selectin expression in human endothelial cells | P16581 | HUVEC E-selectin immunofluorescence imaging; normalized: neutral wells 0, TNF-alpha wells 100 | activation, % at 7.58 µM | actives 0.37% (n = 260,000) | AID 686992;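 active = mean E-selectin-positive cell signal at least 10% of the positive control, reached in at least 60% of replicates, without over 20% cell loss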
#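 Read-out: % PE-positive cells | Test system: HUVEC | Doses: One compound dose added by pin transfer | Buffer or medium: EGM-2 over gelatin coat | Signal: Immunofluorescence imaging | Benchmarks: TNF-alpha, DMSO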
# DENV2 CPE rescue: protects cells from dengue virus 2 cytopathic effect | DENV2-infected cells, cytopathic effect rescue, plate reader | CPE inhibition, % at 9.99 µM | actives 1.7% (n = 350,000) | AID 651640; in the data active = CPE inhibition above about 20%, passing the limit was not always enough; tested in BHK-21 cells;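 note: 0% = median of neutral control wells and 100% = median of positive control wells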
# Starred values were filed as active, the others as inactive; x = no result given.
SMILES,Statin myotox sup,E-sel inducer,DENV2 CPE rescue
O=C(CSc1nnc2c(n1)[nH]c1ccc(F)cc12)OCc1ccccc1,85.2*,x,x
CCC(=O)N1[C@H](CO)[C@H](c2ccc(C3=CCCC3)cc2)C12CN(C(=O)COC)C2,x,0.0,-2.9
CO[C@@H]1CN(C)C(=O)c2cc(NS(=O)(=O)c3ccc(Cl)cc3)ccc2OC[C@H](C)N(C(=O)NC(C)C)C[C@H]1C,22.1,0.2,x
CC(C)N1C(=O)CCC1C(=O)N1CCN(c2ccc(F)cc2)CC1 (centres undefined),0.1,2.8,11.4
CC(=O)N1CC(=O)N2[C@H](C1)[C@@H](c1ccc(C#Cc3cccnc3)cc1)[C@@H]2CO,x,0.3,0.5
C[C@H]1CCCCO[C@H](CN(C)CC2CC2)[C@@H](C)CN([C@@H](C)CO)C(=O)c2cc(NC(=O)C3CCCCC3)ccc2O1,x,0.4,0.3
COC(=O)C1=C[C@@H](C(=O)OC)[C@@H]2C3=C(C(=O)[C@@]2(C)NC(=O)c2ccccc2)[C@H](C)C(C(=O)OC)=C(C(=O)OC)[C@@H]3C1,-4.0,0.0,24.4*
CN(C1CCCC1)C1CCN(C(=O)CNC(=O)/C=C/c2cccc(C(F)(F)F)c2)CC1,x,38.7*,-15.5
Oc1ccc(Cl)cc1CNCc1ccc(F)cc1,11.5,0.1,23.2*
O=c1cc(-c2ccccc2Cl)oc2ccc([N+](=O)[O-])c(O)c12,-67.3,-0.1,-3.9
CC=Cc1ccc2n(c1=O)C[C@@H]1[C@@H](CO)[C@H](C(=O)NCC)[C@H]2N1C(=O)c1ccc(F)cc1 (mixture of isomers),-12.4,0.7,1.4
CC(C)c1ccc(Nc2ncc3c(n2)CCN(C(=O)Nc2ccc(F)c(Cl)c2)C3)cc1,-10.2,0.1,20.1*
CN1C(=O)[C@H]2[C@@H](/C=C/c3ccccc3)N3C(=O)CN(Cc4ccccc4)C(=O)[C@@]3(C)[C@H]2C1=O,0.9,0.0,0.6
OCCc1ccc(NCCc2cccs2)cc1,4.8,-0.2,20.9*
Cc1noc(N)c1C(=O)Nc1ccc(F)c(Cl)c1,129.6*,x,x
COCC(=O)Nc1ccc2c(c1)OC[C@H](C)N(Cc1ccccn1)C[C@H](C)[C@@H](OC)CN(C)C2=O,-4.1,-0.1,-11.8
O=C(Oc1ccccc1)c1ccccc1C(=O)Oc1ccccc1,5.9,x,27.1*
COc1ccc2c3c(n(C)c2c1)[C@H](CO)N(S(=O)(=O)c1ccc(C)cc1)CC31CCN(S(=O)(=O)c2ccc(C)cc2)CC1,x,-0.2,-5.6
C[C@H](CO)N1C[C@H](C)[C@@H](CN(C)C(=O)Cc2ccccc2)OCCCC[C@H](C)Oc2ccc(NS(=O)(=O)c3ccc(Cl)cc3)cc2C1=O,x,-0.1,1.1
O=C(CC(F)(F)F)N1C[C@@H]2[C@H](c3ccccc31)[C@@H](CO)N2C(=O)CN1CCOCC1,18.7,0.1,52.7*
COc1ccc(CN(C)C[C@@H]2Oc3ccc(NC(=O)C4CCCCC4)cc3C(=O)N([C@@H](C)CO)C[C@@H]2C)cc1,-8.6,-0.4,37.6*
C[C@@H]1CCCCO[C@@H](CN(C)C(=O)NC2CCCCC2)[C@H](C)CN([C@@H](C)CO)C(=O)c2cc(NC(=O)CCCCCC(=O)Nc3ccccc3N)ccc2O1,x,-0.2,-3.5
Oc1[nH]c2ccccc2c1C=NCC1CCCO1 (centres undefined),121.3*,0.1,x
CCCN1C[C@H](C)[C@@H](OC)CN(C)C(=O)c2cc(NC(=O)c3ccc(F)cc3)ccc2OC[C@@H]1C,-18.4,-0.3,-8.4
CC(C)C(=O)Nc1ccc2c(c1)C(=O)N(C)[C@H]1CC[C@H](CC(=O)NCCc3ccccc3)O[C@H]1CO2,0.9,-0.1,4.5
SMILES,Statin myotox sup,E-sel inducer,DENV2 CPE rescue
Cc1noc(C)c1S(=O)(=O)Nc1ccc2c(c1)C(=O)N([C@H](C)CO)C[C@H](C)[C@H](CN(C)S(=O)(=O)c1ccccc1)O2,21.1,0.0,3.2
Cc1ccc(S(=O)(=O)N[C@H]2CC[C@H](CCNC(=O)C3CCOCC3)O[C@@H]2CO)cc1,-2.3,-0.1,25.2*
COc1ccc(NC(=O)CC2C(=O)N(c3ccccc3)C(=O)N2CCc2cccs2)cc1 (centres undefined),x,x,-7.7
COCC(=O)N(C[C@@H]1N[C@@H](CO)[C@H]1c1ccc(C2=CCCC2)cc1)C(C)C,1.2,0.0,11.6
CN1CCN(C(=O)C[C@@H]2CC[C@@H]3[C@H](COC[C@@H](O)CN3S(=O)(=O)c3cccc(Cl)c3)O2)CC1,-8.4,-0.1,1.3
CN1CCN(C(=O)C[C@H]2C[C@H]3c4cc(NS(C)(=O)=O)ccc4O[C@H]3[C@@H](CO)O2)CC1,-0.5,0.2,-1.7
O=C(CN1CCOCC1)NCC[C@@H]1CC[C@H](NC(=O)Cc2ccccn2)[C@@H](CO)O1,2.1,-0.1,22.6*
CCCC(=O)Nc1ccc2c(c1)nc(CN1CCN(C(=O)OCC)CC1)n2C,-5.1,x,-7.3
NC(=O)CC(NC(=O)Cc1cccc2ccccc12)c1ccc(NCCc2ccc(F)cc2)c([N+](=O)[O-])c1 (centres undefined),26.1,0.0,x
Cc1ccc(S(=O)(=O)N(C)C[C@@H]2Oc3c(NC(=O)Nc4c(C)noc4C)cccc3C(=O)N([C@@H](C)CO)C[C@H]2C)cc1,-0.6,0.0,-1.4
C[C@H](CO)N1C[C@H](C)[C@H](CN(C)Cc2ccc(C(=O)O)cc2)OCCCC[C@H](C)Oc2ccc(NC(=O)c3ccncc3)cc2C1=O,x,-0.2,-4.6
